Sampled rows, rich in hits. Any-hit rate of the full collection: about 4.5%.
CHO parental Ca: signal in parental CHO cells, OX1R antagonist counter-screen. parental CHO-K1, ATP-induced calcium, Fluo-8 fluorescence. inhibition, % at 5.6 µM. hit rate 0.63% among 330,000;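 active = inhibition above that plate's mean sample inhibition plus 3 SD, cut at about 26% in these data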;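 note: 0% = ATP-challenged DMSO wells and 100% = DMSO wells without ATP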
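Material: Parental CHO cells | Reagent: ATP | Compound dosing: Single nominal dose of 5.6 µM per compound | Detection: Intracellular calcium via Fluo-8 no-wash fluorescent dye | Read-out: % inhibition of ATP-induced calcium mobilization | Benchmarks: Low control ATP plus DMSO, high control DMSO only | Replicates: Singlicate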
GPR7 antag: blocks human GPR7 receptor signaling | inhibition, % at 4.4 µM | P48145 | hit rate 1.1% among 290,000 | GPR7-expressing cells, fluorescence antagonist assay; in the data active = inhibition above about 16%, passing the limit was not always enough;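 note: cells stimulated with the agonist NPW; 0% = agonist with vehicle and 100% = vehicle without agonist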
Target sequence (P48145 whole entry, looked up): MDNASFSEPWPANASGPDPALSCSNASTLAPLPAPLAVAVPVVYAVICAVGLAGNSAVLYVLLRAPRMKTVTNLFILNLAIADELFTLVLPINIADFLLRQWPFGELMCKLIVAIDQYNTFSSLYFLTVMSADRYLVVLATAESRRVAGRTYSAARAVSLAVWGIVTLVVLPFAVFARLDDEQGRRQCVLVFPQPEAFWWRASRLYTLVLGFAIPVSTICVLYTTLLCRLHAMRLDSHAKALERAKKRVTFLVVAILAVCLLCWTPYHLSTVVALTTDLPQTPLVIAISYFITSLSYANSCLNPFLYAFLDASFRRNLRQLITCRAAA
OX1R antag-1: antagonists of human orexin 1 receptor; O43613; CHO/OX1R cells, Fluo-8 calcium fluorescence, orexin A; inhibition, % at 5 µM; hit rate 0.43% among 330,000; AID 434989;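 active = inhibition above its plate's threshold, mean inhibition of all tested compounds on the plate plus 3 SD, cut at about 37% in these data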;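 note: 0% = orexin A challenge wells and 100% = SB-334867-A antagonist wells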
TAAR1 antag: antagonists of human TAAR1; Q96RJ0; CHO RD-HGA16 TAAR1, Fluo-8 calcium fluorescence, antagonist; inhibition, % at 3 µM; hit rate 1.5% among 360,000; AID 624466;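 active = inhibition above a per-plate cutoff, the mean inhibition of test compounds on that plate plus 3 SD, cut at about 49% in these data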;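 note: 0% = DMSO plus EC80 beta-PEA response and 100% = DMSO alone without agonist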
Target sequence (Q96RJ0 whole entry, looked up): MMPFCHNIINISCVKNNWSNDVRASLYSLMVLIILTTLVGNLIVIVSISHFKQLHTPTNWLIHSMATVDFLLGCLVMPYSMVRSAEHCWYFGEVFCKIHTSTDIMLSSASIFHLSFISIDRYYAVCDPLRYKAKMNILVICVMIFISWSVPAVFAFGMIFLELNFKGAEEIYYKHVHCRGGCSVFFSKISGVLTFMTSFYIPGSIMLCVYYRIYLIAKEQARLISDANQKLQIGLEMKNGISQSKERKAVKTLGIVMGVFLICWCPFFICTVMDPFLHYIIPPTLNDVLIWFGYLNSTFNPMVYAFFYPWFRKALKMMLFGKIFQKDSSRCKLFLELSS
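Test system – hTAAR1-expressing CHO RD-HGA16 cells, Gα16-coupled · Reagent – β-PEA at EC80 concentration, post-compound challenge · Compound dosing – 3 µM, single point · Timing – 140 s kinetic read after compound, 140 s after agonist · Detection – Fluo-8 intracellular calcium dye fluorescence, real-time kinetic reads · Control set – DMSO and EC80 PEA controls · Repeats – n of 1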
OX1R antag-2: OX1R (human) antagonism; hit rate 1.8% among 330,000; OX1R-expressing cells, FRET antagonist read-out; O43613; inhibition, % at 6.6 µM; in the data active = inhibition mostly above about 38%, no sharp cut-off; inactive = mostly below about 40%;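 note: 0% = agonist challenge alone and 100% = reference antagonist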
TAAR1 ag: human TAAR1 agonism; CHO RD-HGA16 TAAR1, Fluo-8 calcium fluorescence; vehicle wells 0%, saturating PEA agonist 100%; Q96RJ0; activation, % at 3 µM; hit rate 0.99% among 360,000;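 active = activation above the mean activation of all test compounds in the run plus 3 SD, cut at about 38% in these data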
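test system = CHO RD-HGA16 cells carrying human TAAR1 plus Gα16 | schedule = 17-24 h seeding, 75 min 37 °C dye, 30 min RT | compound dosing = 3 µM single concentration | control set = DMSO and PEA EC100 | replicates = n 1 | signal = Fluo-8 fluorescence, 5 s baseline then 140 s kinetic read | measure = percent activation vs PEA EC100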
The depositor's hits bear a star; / = no result shown.

SMILES	CHO parental Ca	GPR7 antag	OX1R antag-1	TAAR1 antag	OX1R antag-2	TAAR1 ag
CCOC(=O)C1=CCN(S(=O)(=O)c2ccc(Cl)cc2)C1c1cccc(Br)c1 (stereo not drawn)	/	/	/	19	/	0
O=C(OCC(=O)N1CCCc2ccccc21)c1ccccc1OC(F)F	-14	/	-5	23	11	8
c1csc(CCNc2ncnc3sc4c(c23)CCC4)c1	58*	/	-26	18	59*	-3
CC(C)[C@H](NC(=O)c1ccco1)C(=O)N1CCC[C@H]1C(=O)NCc1ccccc1	/	/	/	3	/	0
CCN1C(=O)[C@H]2[C@@H](c3ccc(C)cc3)N3C(=O)N(c4ccccc4)C(=O)[C@@]3(Cc3ccc(Cl)cc3)[C@H]2C1=O	-14	15	-44	/	63*	/
COC(=O)[C@]12C[C@H](CC(=O)N3CCN(C(=O)c4ccco4)CC3)C(=O)N(CCC3=CCCCC3)C1=C[C@H](COCc1ccccc1)O[C@@H]2C	/	/	/	-13	/	-2
COc1ccc(N=CC2=C(Nc3ccc(OC)cc3)c3c(C)nn(-c4ccccn4)c3CC2)cc1	31*	-2	20	/	20	/
NS(=O)(=O)c1ccc(CCNCc2ccccc2OCc2ccc(Cl)cc2)cc1	4	23	-4	-3	8	13
CCn1c(SCC(=O)NCc2ccc3c(c2)OCO3)nnc1-c1cccs1	-13	-2	7	10	6	7
OCCN1CN(c2ccccc2)C(=S)N(c2ccccc2)C1	/	/	/	-17	/	2
CC(C)[C@H](CN(N=O)[C@@H](Cc1ccccc1)CN(C)N=O)N(CCc1ccccc1)N=O	-37	-6	-27	15	27	22
Cc1c(C(=O)N2CCc3ccccc3C2)oc2ccc(S(=O)(=O)N3CCCCCC3)cc12	-18	-11	-42	-1	-3	42*
Cc1ccc(C)c(NC(=O)Cc2nc(CCl)cs2)c1	-4	4	-11	2	4	-2
On1c(-c2ccccc2)nc2ccccc21	-3	2	-9	-22	35	1
Cc1noc(C)c1CSc1nc2ccccc2nc1NS(=O)(=O)c1ccc(Cl)cc1	-8	-11	-9	/	61*	/
CCOC(=O)c1ccc(N=Cc2cnc(N)nc2N)cc1	/	/	/	12	/	1
NC(c1csc(Nc2ccc(C(=O)c3ccccc3)cc2)n1)C1CCCCC1 (stereo not drawn)	/	/	/	41	/	46*
O=C(NCc1ccccc1)c1cccc(COc2ccccc2Cl)c1	57*	14	21	45	41	12
CN(CCOc1ccccc1)CC(=O)Nc1cc([N+](=O)[O-])ccc1Cl	-4	-4	-19	14	62*	-3
Fc1ccc2nc(C3CCCCN3Cc3nc(CC4CC4)no3)[nH]c2c1 (stereo not drawn)	-17	19*	-40	-3	17	3
COc1ccc(/C=C/C(=O)NC(=S)Nc2ccccc2)cc1OC	-4	-7	-16	11	2	1
CC(C)(C)c1ccc(-c2nnc(SCC(=O)NC3CC3)o2)cc1	-11	/	3	5	0	1
Cc1cc(C)n(C(=O)/C(C#N)=N/Nc2cc(Cl)cc(Cl)c2)n1	75*	5	59*	/	59*	/
Nc1n[nH]c(-c2ccc([N+](=O)[O-])cc2[N+](=O)[O-])n1	1	-6	-7	-7	67*	2
Cn1cnc(S(=O)(=O)Nc2ccccc2C(=O)NCC2CC2)c1	-5	3	-16	-3	6	2
SMILES	CHO parental Ca	GPR7 antag	OX1R antag-1	TAAR1 antag	OX1R antag-2	TAAR1 ag
COc1ccc(Cl)cc1NC(=O)NCC1CCN(Cc2cc(C)ccc2C)CC1	0	28	-15	-7	0	8
Cc1ccccc1CCNC(=O)Cn1ccc2cc(S(=O)(=O)N3CCCC3)ccc21	-16	4	16	-13	46*	18
C[C@@H]1CN(c2ccc(N3CCN(C(=O)OC(C)(C)C)C[C@@H]3C)cc2C#N)CCN1Cc1ccccc1	/	/	/	30	/	-1
Cc1ccc(C(=O)Nc2nnc(S(=O)(=O)Nc3ccccc3C)s2)cc1C	-4	1	-8	-22	23	0
COC(=O)[C@]12CCCCC=C1N(Cc1cccc3ccccc13)C(=O)[C@H](CC(=O)NCCC(C)C)C2	/	/	/	62*	/	9
COc1ccc(NC(=O)c2cc(-c3ccc(C)c(C)c3O)n[nH]2)cc1Cl	24	-21	0	29	50*	5
COc1cccc(CNC(=O)[C@H]2CCCN2C(=O)[C@H]2CCCN2C(=O)c2cccc(OC)c2)c1	/	/	/	5	/	1
CN(CCOc1ccc(Cl)c(Cl)c1)Cc1ccccc1	-12	-7	-29	-4	1	3
COc1cccc(CNC(=O)[C@H]2CCCN2C(=O)[C@H]2CCCN2C(=O)c2cccs2)c1	/	/	/	-11	/	0
COc1ccccc1OCCNC(=O)CN(c1cccc(C)c1)S(=O)(=O)c1ccccc1	-25	-18	17	49*	72*	5
CCN(Cc1ccc2c(c1)OCCO2)C(=O)CSc1nc(C)nc2sc(C)c(C)c12	-19	/	-2	59*	17	4
CC1CCCCN1C(=O)c1ccc(C(=O)c2ccccc2)cc1 (stereo not drawn)	-1	/	-45	8	7	5
Cc1ccc(N2C(=O)c3cccc4c(C(=O)O)ccc(c34)C2=O)cc1	-3	-2	2	6	34	2
CCC(C)(C)NC(=O)C(c1ccc(OC)cc1)N(C(=O)CCC(=O)Nc1cc(C)on1)c1cc(OC)ccc1OC (stereo not drawn)	-31	8	-40	-24	10	1
Cc1ccc(Nc2nc(NCc3ccccc3)nc3ccsc23)c(C)c1	/	/	/	88*	/	29
Nc1nc2c(ncn2[C@@H]2O[C@H](C(=O)NCC(c3ccccc3)c3ccccc3)[C@@H](O)[C@H]2O)c(=O)[nH]1	/	/	/	-11	/	1
COc1ccc(NC(=O)c2ccccc2[N+](=O)[O-])cc1	1	-5	-7	-6	16	1
CCCCNc1nnc(SCC(=O)c2c(N)n(C3CC3)c(=O)[nH]c2=O)s1	-2	/	1	-15	5	4
NS(=O)(=O)c1ccc(CCNC(=O)COC(=O)/C=C/c2ccccc2Cl)cc1	-4	-2	-17	-2	15	42*
C[C@@H]1ON(C)[C@H]2C[C@H]3c4[nH]c5c(-c6cc(Cl)cc(Cl)c6)cccc5c4CCN3C(=O)[C@@H]12	/	/	/	-9	/	0
O=C(O)c1ccc(CS(=O)(=O)c2ccc(Br)cc2)cc1	-3	-11	-2	-9	15	0

Bioassay records: PubChem, The Scripps Research Institute Molecular Screening Center
